In data set [1] the test system is RS4-11. Nature of the data set: Antiproliferative activity against human RS4:11 cells assessed as growth inhibition at 20 uM after 48 hrs by CCK-8 assay relative to control. In kind it is functional. Conditions: for inhibition of growth at 20 µM: RS4-11, 48 h, read-out: GI. Summed up:
(§1)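 Single-dose screen at 20 μM in RS4;11 (human ALL), HL-60 (human promyelocytic leukemia) and HEK293T (normal-cell model). Cells exposed 48 h, viability read by CCK-8, growth inhibition ratio expressed relative to control.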
For orientation: Formazan colour is commonly taken as a measure of viable cells.

In another data set the test system is HL-60. Nature of the data set: Antiproliferative activity against human HL60 cells assessed as growth inhibition at 20 uM after 48 hrs by CCK-8 assay relative to control. It is filed as functional. The note with it: for inhibition of growth at 20 µM: HL-60, 48 h, read-out: GI. Summed up:
as §1

The nature of data set [2]: Cytotoxicity against HEK293T cells assessed as growth inhibition at 20 uM after 48 hrs by CCK8 assay relative to control. It is filed as cell-based, HEK-293T. Conditions: human, HEK293T cells; read-out: GI. Put shortly: as §1
The test system of data set [3] is RS4-11. Nature of the data set: Antiproliferative activity against human RS4:11 cells assessed as growth inhibition after 48 hrs by CCK-8 assay. Conditions: RS4-11, 48 h. In kind it is functional, cell-based.
Another data set concerns HEK-293T. Nature of the data set: Cytotoxicity against human HEK293T cells assessed as growth inhibition after 48 hrs by CCK8 assay. In kind it is cell-based.

Each structure is given as a SMILES string. The source made the active and inactive calls. The rule behind the calls is not given here.

With `COc1ccc(Cc2nnc(NC(=O)/C(C#N)=C/c3ccccc3OS(=O)(=O)c3ccccc3[N+](=O)[O-])s2)cc1`, the inhibition of growth at 20 µM came to 68% in the data set on RS4-11 [1] and 25% in the data set on HL-60. Moreover, the inhibition at 48 h, 20 µM in data set [2] was found to be 18%.
With `Cc1ccc(Cc2nnc(NC(=O)/C(C#N)=C/c3ccccc3OS(=O)(=O)c3ccc(F)cc3)s2)cc1`, the inhibition of growth at 20 µM with RS4-11 [1] is 73%; with HL-60, 11%. For the same compound, the inhibition at 48 h, 20 µM in data set [2] came out at 11%.
For `N#C/C(=C\c1ccccc1OS(=O)(=O)c1ccc(OC(F)(F)F)cc1)C(=O)Nc1nnc(-c2cccs2)s1`, the inhibition of growth at 20 µM in the data set on RS4-11 [1] worked out at 39%; in the data set on HL-60, 48%. Also, the inhibition at 48 h, 20 µM in data set [2] came out at 42%.
Take `N#C/C(=C\c1ccccc1OS(=O)(=O)c1ccc(Cl)cc1)C(=O)Nc1nnc(Cc2cccc(F)c2)s1`: the inhibition of growth at 20 µM with RS4-11 [1] was determined as 71%; in the data set with HL-60, 42%. Moreover, the inhibition at 48 h, 20 µM in data set [2] turned out to be 29%.
For `Cc1ccc(S(=O)(=O)Oc2cccc(/C=C(\C#N)C(=O)Nc3nnc(-c4ccccc4Cl)s3)c2)cc1`, in that order: 44%, 67% and 55%.
Take `Cc1ccc(S(=O)(=O)Oc2ccccc2/C=C(\C#N)C(=O)Nc2nnc(Cc3ccc(Cl)cc3)s2)cc1`: the results for the inhibition of growth at 20 µM in the data set with RS4-11 [1] and in the data set with HL-60 were 69% and 15%, respectively. Moreover, the inhibition at 48 h, 20 µM in data set [2] amounted to 20%.
`N#C/C(=C\c1ccccc1OS(=O)(=O)c1ccc(F)cc1)C(=O)Nc1nnc(Cc2cccc(F)c2)s1`: the figures for the inhibition of growth at 20 µM in the data set on RS4-11 [1] and in the data set with HL-60 were 72% and 22%, respectively. The inhibition at 48 h, 20 µM in data set [2] was determined as 17%.
Turning to `N#C/C(=C\c1cccc(NS(=O)(=O)c2ccc(F)cc2)c1)C(=O)Nc1nnc(-c2cccs2)s1`, the inhibition of growth at 20 µM in the data set with RS4-11 [1] came to 22%. For the same compound, the “growth inhibition (GI)” value with HL-60 was “inactive”. Besides, the inhibition at 48 h, 20 µM in data set [2] amounted to 29%.
With `Cc1ccc(S(=O)(=O)Oc2cccc(/C=C(\C#N)C(=O)Nc3nnc(-c4ccccc4)s3)c2)cc1`, the inhibition of growth at 20 µM with RS4-11 [1] came out at 35%; in the data set with HL-60 it was 63%. For the same compound, the inhibition at 48 h, 20 µM in data set [2] is 52%.
In the case of `Cc1ccc(Cc2nnc(NC(=O)/C(C#N)=C/c3ccccc3OS(=O)(=O)c3ccc(Cl)cc3)s2)cc1`, the inhibition of growth at 20 µM in the data set on RS4-11 [1] was 72%; with HL-60, 38%. The inhibition at 48 h, 20 µM in data set [2] was 8%.
On to `Cc1ccc(S(=O)(=O)Oc2ccccc2/C=C(\C#N)C(=O)Nc2nnc(Cc3cccc4ccccc34)s2)cc1`, for which the inhibition of growth at 20 µM in the data set on RS4-11 [1] amounted to 73%; in the data set with HL-60, 19%. The inhibition at 48 h, 20 µM in data set [2] came to 23%.
Regarding `N#C/C(=C\c1ccccc1OS(=O)(=O)c1ccc(F)cc1)C(=O)Nc1nnc(Cc2ccc(Cl)cc2)s1`, the inhibition of growth at 20 µM with RS4-11 [1] amounted to 64%; with HL-60 it was 20%. Further, the inhibition at 48 h, 20 µM in data set [2] came to 14%.
On to `N#C/C(=C\c1ccccc1OS(=O)(=O)c1ccc(Cl)cc1)C(=O)Nc1nnc(Cc2ccc(Cl)cc2)s1`, for which the inhibition of growth at 20 µM in the data set with RS4-11 [1] is 64%; with HL-60, 15%. Further, in data set [2], the inhibition at 48 h, 20 µM is 14%.
Regarding `COc1ccc(Cc2nnc(NC(=O)/C(C#N)=C/c3ccccc3OS(=O)(=O)c3ccc(Cl)cc3)s2)cc1`, the inhibition of growth at 20 µM in the data set on RS4-11 [1] was 79%. In addition, in data set [2], the inhibition at 48 h, 20 µM was found to be 34%. The IC50 is 4.02 µM in the data set with RS4-11 [3] and above 50 µM with HEK-293T.
In the case of `N#C/C(=C\c1ccccc1OS(=O)(=O)c1ccc(F)cc1)C(=O)Nc1nnc(Cc2ccccc2)s1`, the inhibition of growth at 20 µM in the data set on RS4-11 [1] came to 69%; in the data set on HL-60, 22%. The inhibition at 48 h, 20 µM in data set [2] was 6%.
Turning to `N#C/C(=C\c1ccccc1OS(=O)(=O)c1ccc([N+](=O)[O-])cc1)C(=O)Nc1nnc(-c2cccs2)s1`, the inhibition of growth at 20 µM with RS4-11 [1] was determined as 40%; with HL-60, 23%. Moreover, the inhibition at 48 h, 20 µM in data set [2] was determined as 33%.
Regarding `Cc1ccc(Cc2nnc(NC(=O)/C(C#N)=C/c3ccccc3OS(=O)(=O)c3ccc(C)cc3)s2)cc1`, the inhibition of growth at 20 µM came to 66% in the data set on RS4-11 [1] and 17% with HL-60. In addition, the inhibition at 48 h, 20 µM in data set [2] was 22%.
With `N#C/C(=C\c1ccccc1OS(=O)(=O)c1ccc([N+](=O)[O-])cc1)C(=O)Nc1nnc(Cc2ccc(Cl)cc2)s1`, the inhibition of growth at 20 µM came out at 66% in the data set on RS4-11 [1] and 34% in the data set with HL-60. Moreover, the inhibition at 48 h, 20 µM in data set [2] was 19%.
`N#C/C(=C\c1ccccc1OS(=O)(=O)c1ccc([N+](=O)[O-])cc1)C(=O)Nc1nnc(Cc2ccc(F)cc2)s1`: the results for the inhibition of growth at 20 µM in the data set on RS4-11 [1] and in the data set with HL-60 were 55% and 18%, respectively. Also, the inhibition at 48 h, 20 µM in data set [2] was found to be 8%.
On to `N#C/C(=C\c1cccc(OS(=O)(=O)c2cccs2)c1)C(=O)Nc1nnc(-c2cccs2)s1`, for which, in the data set with RS4-11 [1], the “growth inhibition (GI)” value is “inactive”. For the same compound, the inhibition of growth at 20 µM in the data set on HL-60 was determined as 30%. In addition, in data set [2], the inhibition at 48 h, 20 µM was 50%.
As for `COc1ccc(Cc2nnc(NC(=O)/C(C#N)=C/c3ccccc3OS(=O)(=O)c3ccc(F)cc3)s2)cc1`, the inhibition of growth at 20 µM in the data set on RS4-11 [1] came out at 80%; in the data set on HL-60, 25%. Besides, in data set [2], the inhibition at 48 h, 20 µM was determined as 6%.
As for `N#C/C(=C\c1ccccc1OS(=O)(=O)c1ccc([N+](=O)[O-])cc1)C(=O)Nc1nnc(Cc2cccc3ccccc23)s1`, the figures for the inhibition of growth at 20 µM with RS4-11 [1] and in the data set on HL-60 were 58% and 18%, respectively. For the same compound, the inhibition at 48 h, 20 µM in data set [2] amounted to 25%.
As to `N#C/C(=C\c1ccccc1OS(=O)(=O)c1ccc(Cl)cc1)C(=O)Nc1nnc(Cc2cccc3ccccc23)s1`, the inhibition of growth at 20 µM in the data set on RS4-11 [1] stood at 68%; in the data set with HL-60, 15%. Also, in data set [2], the inhibition at 48 h, 20 µM was found to be 16%.
In the same order, the values of `N#C/C(=C\c1ccccc1OS(=O)(=O)c1ccc(Cl)cc1)C(=O)Nc1nnc(Cc2ccc(F)cc2)s1` are 68%, 20% and 6%.
For `N#C/C(=C\c1ccccc1OS(=O)(=O)c1ccccc1[N+](=O)[O-])C(=O)Nc1nnc(Cc2ccc(F)cc2)s1`, in that order: 61%, 35% and 6%.
In the same order, the values of `N#C/C(=C\c1ccccc1OS(=O)(=O)c1ccc(Cl)cc1)C(=O)Nc1nnc(-c2cccs2)s1` are 22%, 17% and 46%.
Take `Cc1ccc(S(=O)(=O)Oc2ccccc2/C=C(\C#N)C(=O)Nc2nnc(Cc3ccc(F)cc3)s2)cc1`: the inhibition of growth at 20 µM in the data set on RS4-11 [1] was determined as 72%. Also, the “growth inhibition (GI)” value in the data set with HL-60 was “inactive”. The inhibition at 48 h, 20 µM in data set [2] was determined as 16%.
Consider `Cc1ccc(Cc2nnc(NC(=O)/C(C#N)=C/c3ccccc3OS(=O)(=O)c3ccccc3[N+](=O)[O-])s2)cc1`, for which the “growth inhibition (GI)” value with RS4-11 [1] was “inactive”. Moreover, the inhibition of growth at 20 µM in the data set with HL-60 was determined as 33%. Also, in data set [2], the inhibition at 48 h, 20 µM was found to be 6%.
In the case of `CS(=O)(=O)Oc1ccc(/C=C(\C#N)C(=O)Nc2nnc(-c3cccs3)s2)cc1`, the inhibition of growth at 20 µM in the data set on RS4-11 [1] was 13%. Moreover, the “growth inhibition (GI)” value in the data set with HL-60 was “inactive”. The inhibition at 48 h, 20 µM in data set [2] was 19%.
Regarding `Cc1ccc(S(=O)(=O)Oc2ccccc2/C=C(\C#N)C(=O)Nc2nnc(Cc3cccc(F)c3)s2)cc1`, the values for the inhibition of growth at 20 µM with RS4-11 [1] and in the data set on HL-60 were 56% and 11%, respectively. Further, the inhibition at 48 h, 20 µM in data set [2] turned out to be 9%.
As for `N#C/C(=C\c1ccccc1OS(=O)(=O)c1ccc(F)cc1)C(=O)Nc1nnc(Cc2cccc3ccccc23)s1`, the inhibition of growth at 20 µM was determined as 68% in the data set with RS4-11 [1] and 12% in the data set with HL-60. The inhibition at 48 h, 20 µM in data set [2] stood at 15%.
As to `Cc1nnc(NC(=O)/C(C#N)=C/c2cccc(OS(C)(=O)=O)c2)s1`, the inhibition of growth at 20 µM with RS4-11 [1] is 33%; in the data set with HL-60 it was 20%. In addition, in data set [2], the inhibition at 48 h, 20 µM was determined as 20%.
For `Cc1ccc(S(=O)(=O)Oc2ccccc2/C=C(\C#N)C(=O)Nc2nnc(Cc3ccccc3)s2)cc1`, the inhibition of growth at 20 µM in the data set on RS4-11 [1] came to 69%; in the data set with HL-60 it was 16%. For the same compound, the inhibition at 48 h, 20 µM in data set [2] worked out at 15%.
Take `N#C/C(=C\c1ccccc1OS(=O)(=O)c1ccc(Cl)cc1)C(=O)Nc1nnc(Cc2ccccc2)s1`: the inhibition of growth at 20 µM was determined as 73% in the data set with RS4-11 [1] and 26% in the data set with HL-60. Also, the inhibition at 48 h, 20 µM in data set [2] came to 25%.
Consider `Cc1ccc(Cc2nnc(NC(=O)/C(C#N)=C/c3ccccc3OS(=O)(=O)c3ccc([N+](=O)[O-])cc3)s2)cc1`, for which the inhibition of growth at 20 µM with RS4-11 [1] is 64%; in the data set on HL-60 it was 17%. Also, the inhibition at 48 h, 20 µM in data set [2] was 9%.
Consider `COc1ccc(Cc2nnc(NC(=O)/C(C#N)=C/c3ccccc3OS(=O)(=O)c3ccc(C)cc3)s2)cc1`, for which the results for the inhibition of growth at 20 µM with RS4-11 [1] and in the data set with HL-60 were 70% and 25%, respectively. Moreover, the inhibition at 48 h, 20 µM in data set [2] came out at 21%.
Consider `N#C/C(=C\c1ccccc1OS(=O)(=O)c1ccccc1[N+](=O)[O-])C(=O)Nc1nnc(Cc2ccc(Cl)cc2)s1`, for which the inhibition of growth at 20 µM with RS4-11 [1] is 65%; in the data set with HL-60, 19%. Also, the inhibition at 48 h, 20 µM in data set [2] is 20%.
Regarding `N#C/C(=C\c1ccccc1OS(=O)(=O)c1ccccc1[N+](=O)[O-])C(=O)Nc1nnc(Cc2ccccc2)s1`, the values for the inhibition of growth at 20 µM in the data set on RS4-11 [1] and in the data set with HL-60 were 71% and 12%, respectively. The inhibition at 48 h, 20 µM in data set [2] turned out to be 10%.

In general, IC50 refers to the point on the concentration scale where inhibition reaches its midpoint.

The values above are taken from ChEMBL document CHEMBL4627348, “Synthesis of (1,3,4-thiadiazol-2-yl)-acrylamide derivatives as potential antitumor agents against acute leukemia cells” (Bioorg Med Chem Lett, 2020).
